One assay relates to C. elegans. The conditions noted are these: cited from earlier work.
For assay [1], the target named is T1, SARS-CoV-2 M^pro (Severe acute respiratory syndrome coronavirus 2, UniProt P0DTD1). The conditions noted are these: read-out: IC50 of M^pro inhibition; beyotime enhanced inhibition kit; cited from earlier work.
The next assay relates to M^pro. The conditions noted are these: read-out: IC50 of M^pro inhibition; cited from earlier work.
Assay [2] deals with T1, SARS-CoV-2 M^pro. Kind of assay: Surface plasmon resonance. Type of assay: binding.
Assay [3] is described as follows: DPPH radical scavenging activity. The conditions noted are these: 37 °C, 30 min, 517 nm. A digest of the protocol: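 Tea leaf solvent-extract fractions (petroleum ether, ethyl acetate, methanol, dichloromethane, methanol-water), each tested at several concentrations. Samples mixed 1:1 with 200 μM DPPH in ethanol, incubated 30 min at 37 °C, A517 read. Scavenging % = (1 − [(A_sample − A_blank)/A_control]) × 100, with control = water plus DPPH and blank = sample plus ethanol. Run three times.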

These results are taken from publication PMC9652097 (Computers in Biology and Medicine, 2022).

As to Zijuanin F, the “extension of lifespan of C. elegans” value in the assay on C. elegans is listed as 56.0%.
Take aspulvinone R: the IC50 on SARS-CoV-2 M^pro [1] is 7.7 ± 0.6 µM.
For the compound `CC(C)=CCc1cc(/C=C2\OC(=O)C(c3cc4c(cc3O)OC(C)(C)CC4)=C2O)ccc1O` [aspulvinone D], at SARS-CoV-2 M^pro [1], the IC50 is 10.3 ± 0.6 µM.
Turning to `O=c1c2ccccc2[se]n1-c1ccccc1` [ebselen], the IC50 with M^pro is 0.04 ± 0.004 µM.
In the case of `Oc1cc(O)c2c(c1)O[C@H](c1ccc(O)c(O)c1)[C@H](O)C2` [EC, (−)-epicatechin], the affinity at SARS-CoV-2 M^pro [2], expressed as Kd, was 23.9 µM.
As to `CC(C)(O)C1Cc2cc(/C=C3\OC(=O)C(c4cc5c(cc4O)OC(C)(C)C(O)C5)=C3O)ccc2O1` (centres unmarked) [aspulvinone M], the concentration for half-maximal inhibition (IC50) at SARS-CoV-2 M^pro [1] is 9.4 ± 0.6 µM.
Turning to Zijuanin E, in the assay with C. elegans, the “extension of lifespan of C. elegans” value is 67.2%.
With `O=C1O[C@H]([C@@H](O)CO)C(O)=C1O` [VC], the “IC50 of DPPH free radical scavenging” value in assay [3] was found to be 1.14 µg/mL.
